These results are taken from ChEMBL document CHEMBL1772965, “Analogues and derivatives of oncrasin-1, a novel inhibitor of the C-terminal domain of RNA polymerase II and their antitumor activities” (J Med Chem, 2011).

Calls of active or inactive are those of the source. No cut-off for these calls is given here.

Data set [1] is described as follows: Cytotoxicity against mutant K-ras-transformed human T29Kt1 cells assessed as cell viability after 3 days by sulforhodamine B assay. It counts as functional, cell-based. As to conditions: T29Kt1, 72 h. The gist of the method:
(§1)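 Monolayer cultures were grown in RPMI-1640 or DMEM with 10% heat-inactivated fetal calf serum and penicillin/streptomycin, at 37°C and 5% CO2. Cells were exposed for 3 days to compound from 10−4.5 M (31.6 μM) down to 10−8 M (10 nM), with 1% DMSO as the control. Viability was read by sulforhodamine B. IC50 was the dose halving surviving cells versus control, run in quadruplicate and repeated at least three times.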

Data set [2] is described as follows: Cytotoxicity against human T29 cells assessed as cell viability after 3 days by sulforhodamine B assay. As to conditions: T29, 72 h. The class given is cell-based. An outline of the steps: as §1
In general terms: Sulforhodamine B stains cellular protein and so reports cell mass.

Data set [3] has as its system NCI-H460. Briefly: Cytotoxicity against human H460 cells assessed as cell viability after 3 days by sulforhodamine B assay. The class given is functional, cell-based. The following applies: NCI-H460, 72 h. An outline of the steps:
as §1

The nature of data set [4]: Stability of compound at pH 4. It counts as physicochemical. As to conditions: buffer.
Data set [5] is described as follows: Stability of compound at pH 6. The class given is physicochemical. As to conditions: buffer.
Data set [6] is described as follows: Stability of compound at pH 7.4. It counts as physicochemical. As to conditions: buffer.
Data set [7] is described as follows: Stability of compound at pH 9. As to conditions: buffer. It counts as physicochemical.
Data set [8] in a line: Stability of compound at pH 2. The class given is physicochemical. The following applies: buffer.
The test system of data set [9] is NCI-H157. Briefly: Antitumor activity against human NCI-H157 cells assessed as cell viability after 3 days by sulforhodamine B assay. The class given is functional, cell-based. As to conditions: NCI-H157, 72 h. An outline of the steps:
as §1

Data set [10] relates to NCI-H460. In words: Antitumor activity against human H460 cells assessed as cell viability after 3 days by sulforhodamine B assay. The following applies: for IC50: NCI-H460, 72 h. The class given is functional, cell-based. The gist of the method: as §1
Data set [11] relates to NCI-H1299. In words: (§2) Antitumor activity against human H1299 cells assessed as cell viability after 3 days by sulforhodamine B assay. It counts as functional, cell-based. An outline of the steps: as §1
The subject of data set [12] is NCI-H322. Briefly: (§3) Antitumor activity against human NCI-H322 cells assessed as cell viability after 3 days by sulforhodamine B assay. The class given is functional, cell-based. The gist of the method:
as §1

Data set [13] deals with NCI-H157. In words: Inhibition of RNA pol2 CTD phosphorylation in human NCI-H157 cells at 1 uM after 12 hrs by Western blot analysis. The class given is cell-based. The gist of the method:
(§4)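 Cells were treated with 1 μM compound for 12 h and then analysed by Western blot. Phospho-CTD was detected with the H5 antibody (diluted 1:1000), and β-actin (1:1000) served as the loading reference.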
(In general: A western blot detects proteins with antibodies after separation by electrophoresis.)

For data set [14], the system named is H460. Briefly: Inhibition of RNA pol2 CTD phosphorylation in human H460 cells at 1 uM after 12 hrs by Western blot analysis. The class given is cell-based. An outline of the steps:
as §4

Data set [15] relates to H1299. Briefly: Inhibition of RNA pol2 CTD phosphorylation in human H1299 cells at 1 uM after 12 hrs by Western blot analysis. The class given is cell-based. An outline of the steps: as §4
The subject of data set [16] is NCI-H322. Briefly: Inhibition of RNA pol2 CTD phosphorylation in human NCI-H322 cells at 1 uM after 12 hrs by Western blot analysis. The class given is cell-based. An outline of the steps:
as §4

Data set [17] is described as follows: as §2. The class given is functional, cell-based. The following applies: NCI-H1299, 72 h. The gist of the method:
as §1

Data set [18] is described as follows: as §3. The class given is functional, cell-based. As to conditions: NCI-H322, 72 h. An outline of the steps: as §1

Turning to `OCc1cn(Cc2cccc(Cl)c2)c2ccccc12`, the IC50 was 160 nM in data set [1]; over 31600 nM in [2]; 19 nM in [3]; at most 200 nM in data set [9]; at most 200 nM in [10]. Moreover, the Stability entry in [4] is recorded as “Stable”; in data set [5], “Stable”; in data set [6], “Stable”; in data set [7], “Stable”; in data set [8], “Unstable”. Moreover, the Activity result in data set [10], in [11] and in data set [12] was “Dose-dependent effect” throughout. Moreover, the inhibition result in [13] is “Dose-dependent effect”. Moreover, the inhibition entry in data set [14] was “Active”. The inhibition entry in data set [15] and in data set [16] was “inactive” each time.

Regarding `OCc1cn(Cc2ccc(Cl)cc2)c2ccccc12`, the IC50 is 79 nM in data set [1]; over 31600 nM in [2]; 16 nM in data set [3]; at most 200 nM in data set [9]; at most 200 nM in [10]. Also, the Stability entry was “Stable” in [4]; “Stable” in [5]; “Stable” in [6]; “Stable” in [7]; “Unstable” in data set [8]. For the same compound, the Activity result in data set [10], in [11] and in data set [12] was “Dose-dependent effect” each time. In addition, the inhibition entry in data set [13] is “Dose-dependent effect”. In addition, in [14], the inhibition entry is “Active”. The inhibition entry in data set [15] and in data set [16] was “inactive” throughout.

Take `OCc1cn(Cc2cccc(F)c2)c2ccc(Cl)cc12`: the IC50 in data set [1] is 160 nM; in data set [2], 10000 nM; in data set [3], 70 nM; in data set [9], at most 200 nM; in data set [10] it was at most 200 nM; in [17], at least 13000 nM. The 50% inhibitory concentration (IC50) in data set [18] is at least 13000 nM. The Stability entry in [4] was “Stable”; in data set [5], “Stable”; in data set [6], “Stable”; in data set [7] it was “Stable”; in [8] it was “Unstable”. Besides, the inhibition entry in data set [13] and in data set [14] was “Active” throughout. Further, the inhibition result in data set [15] and in data set [16] was “inactive” each time.

As usually defined, the IC50 is the concentration that inhibits the measured activity by half.
